Laboratory results as given in ChEMBL document CHEMBL4312029, “Structure-activity relationship studies and in vitro and in vivo anticancer activity of novel 3-aroyl-1,4-diarylpyrroles against solid tumors and hematological malignancies” (Eur J Med Chem, 2020).
Activity calls are given as the source filed them. No cut-off for these calls is given here.

Legend:
[1] = test system: KBM5; test: Potentiation of NLT-induced apoptotic cell death in human KBM5 cells expressing IM-resistant Bcr/Abl T315I mutant at 10 nM co-incubated with NLT for 48 hrs by Annexin V-staining based flow cytometry; type: functional
Outline: (§1)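 KBM5-WT or KBM5-T315I CML cells treated 48 h with 10 nM nilotinib, with or without 10 nM test compound (each agent alone also run). Apoptosis measured by annexin V staining and flow cytometry, read as percentage of apoptotic cells. Triplicate experiments.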

[2] = test system: T98G; test: Cytotoxicity against human T98G cells assessed as reduction in cell viability incubated for 48 hrs by MTS assay; type: functional, cell-based
Outline: (§2)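 Increasing concentrations applied to glioblastoma and neuroblastoma lines to give dose-response viability curves; cytotoxic IC50 from triplicate experiments. Incubation 48 h, except U343MG at 72 h.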

[3] = Cytotoxicity against human LAMA84-s cells expressing IM-sensitive wild type Bcr/Abl assessed as reduction in cell viability incubated for 48 hrs by MTT assay; type: functional, cell-based
[4] = test system: MCF7; test: Cytotoxicity against human MCF7 cells assessed as reduction in cell growth incubated for 96 hrs by MTT assay; type: functional, cell-based; settings: MCF7, 96 h
Outline: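 Growth inhibition of human breast carcinoma cells, reported as IC50; run in duplicate or triplicate.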

[5] = molecular target: Tubulin (Homo sapiens) (UniProt P68371+Q9H4B7+P0DPH7+P68366+Q13509+Q71U36+P04350+Q3ZCM7+P07437+P68363+Q9BQE3+Q6PEY2+Q13885+Q9BVA1+Q9BUF5); test: Inhibition of [3H]colchicine binding to tubulin (unknown origin) at 5 uM incubated for 10 mins by DEAE-cellulose filter method relative to control; type: protein-complex assay
[6] = test system: KBM5; test: Induction of apoptotic cell death in human KBM5 cells expressing IM-sensitive wild type Bcr/Abl at 10 nM incubated for 48 hrs by Annexin V-staining based flow cytometry; type: functional
Outline: (§3)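 KBM5-WT and KBM5-T315I cells exposed 48 h to 10 nM test compound alone or combined with 10 nM nilotinib (nilotinib alone as comparator). Apoptotic cells quantified by annexin V staining and flow cytometry; triplicate.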

[7] = Cytotoxicity against IM resistant human LAMA84-r cells assessed as reduction in cell viability incubated for 48 hrs by MTT assay; type: functional, cell-based
[8] = test system: KBM5; test: Cytotoxicity against human KBM5 cells expressing IM- sensitive wild type Bcr/Abl assessed as reduction in cell viability incubated for 48 hrs by MTT assay; type: functional, cell-based; settings: KBM5, 48 h
[9] = test system: PBMC; test: Cytotoxicity against human PBMC assessed as cell viability by MTT assay; type: cell-based
[10] = test system: HCT-116; test: Cytotoxicity against human HCT116 cells assessed as reduction in cell viability incubated for 48 hrs by MTT assay; type: functional, cell-based
[11] = test system: KU812 cell line; test: Cytotoxicity against human KU812 cells expressing IM- sensitive wild type Bcr/Abl assessed as reduction in cell viability incubated for 48 hrs by MTT assay; type: functional, cell-based; settings: KU812, 48 h
[12] = test system: KBM5; test: Potentiation of NLT-induced apoptotic cell death in human KBM5 cells expressing IM-sensitive wild type Bcr/Abl at 10 nM co-incubated with NLT for 48 hrs by Annexin V-staining based flow cytometry; type: functional; outline: as §1
[13] = test system: U-87 MG; test: Cytotoxicity against human U87MG cells assessed as reduction in cell viability incubated for 48 hrs by MTS assay; type: functional, cell-based, U-87MG ATCC; outline: as §2
[14] = test system: KBM5; test: Induction of apoptotic cell death in human KBM5 cells expressing IM-resistant Bcr/Abl T315I mutant at 10 nM incubated for 48 hrs by Annexin V-staining based flow cytometry; type: functional; outline: as §3
[15] = molecular target: Tubulin; test: Inhibition of tubulin polymerization (unknown origin) incubated for 15 mins followed by GTP addition and measured for 20 mins by spectrophotometry; type: protein-complex assay, Homo sapiens
Outline: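 Tubulin assembly assay with tubulin at 10 µM. IC50 for inhibition of polymerization; run in duplicate or triplicate.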

[16] = Cytotoxicity against human SK-N-BE(2)C cells assessed as reduction in cell viability incubated for 48 hrs by MTT assay; type: functional, cell-based; outline: as §2
[17] = test system: SW480; test: Cytotoxicity against human SW480 cells assessed as reduction in cell viability incubated for 48 hrs by MTT assay; type: functional, cell-based
[18] = species on record: Homo sapiens; test: (§4) Cytotoxicity against human U343MG cells assessed as reduction in cell viability incubated for 72 hrs by MTS assay; type: functional, cell-based; outline: as §2
[19] = as §4; type: functional, cell-based; settings: U-343MG; outline: as §2
[20] = test system: T-24; test: Cytotoxicity against human T24 cells assessed as reduction in cell viability incubated for 48 hrs by MTT assay; type: functional, cell-based; settings: T-24, 48 h
[21] = test system: SW-620; test: Cytotoxicity against human SW620 cells assessed as reduction in cell viability incubated for 48 hrs by MTT assay; type: functional, cell-based
[22] = test system: HT-29; test: Cytotoxicity against human HT-29 cells assessed as reduction in cell viability incubated for 48 hrs by MTT assay; type: functional, cell-based
[23] = test system: KBM5; test: Cytotoxicity against human KBM5 cells expressing IM-resistant Bcr/Abl T315I mutant assessed as reduction in cell viability incubated for 48 hrs by MTT assay; type: functional, cell-based; settings: KBM5, 48 h
[24] = Cytotoxicity against human SK-N-BE cells assessed as reduction in cell viability incubated for 48 hrs by MTT assay; type: functional, cell-based; outline: as §2

SMILES: COc1cc(C(=O)c2cn(-c3ccc(N)cc3)cc2-c2ccc(N)cc2)cc(OC)c1OC
- Activity [1]: 50 - 90%
- Emax [2]: 36.2%
- IC50 [2]: 0.024 to 0.0243 µM
- inhibition [2]: Dose-dependent effect
- IC50 [3]: 0.008 µM
- IC50 [4]: 0.015 µM
- inhibition [5]: 87%
- Activity [6]: Active
- IC50 [7]: 0.01 µM
- IC50 [8]: 0.01 µM
- Activity [9]: Non-Toxic
- inhibition [10]: Dose-dependent effect
- IC50 ([10]; HCT-116, 48 h): 0.041 µM
- IC50 [11]: 0.005 µM
- Activity [12]: 50 - 90%
- Emax [13]: 31.8%
- IC50 [13]: 0.0476 to 0.048 µM
- inhibition ([13]; U-87MG ATCC): Dose-dependent effect
- Activity [14]: Active
- IC50 [15]: 0.38 µM
- IC50 [16]: 0.147 µM
- inhibition [17]: Dose-dependent effect
- IC50 ([17]; SW480, 48 h): 0.153 µM
- inhibition [18]: Dose-dependent effect
- Emax [19]: 34%
- IC50 [19]: 0.0215 to 0.022 µM
- IC50 [20]: 0.058 µM
- inhibition [21]: Dose-dependent effect
- IC50 ([21]; SW-620, 48 h): 0.061 µM
- inhibition [22]: Dose-dependent effect
- IC50 ([22]; HT-29, 48 h): 0.034 µM
- IC50 [23]: 0.012 µM
- IC50 [24]: 0.303 µM
